Measured values: ChEMBL document CHEMBL1158473, “Aromatic 2-(thio)ureidocarboxylic acids as a new family of modulators of multidrug resistance-associated protein 1: synthesis, biological evaluation, and structure-activity relationships” (J Med Chem, 2009)
Calls of active or inactive are those of the source. The calls are words filed in the database; no cut-off is given here.

Columns and labels:
[1] = target: T1, Multidrug resistance-associated protein 1 (Homo sapiens, UniProt P33527); assay: Inhibition of MRP1-mediated calcein AM transport expressed in multidrug resistant human 2008 cells assessed as calcein AM accumulation at 100 uM by fluorescence assay in presence of p-gp and BCRP inhibitor XR9577; assay type: cell-based; conditions: human, 2008, 100 µM
[2] = target: T1, Multidrug resistance-associated protein 1; assay: Inhibition of MRP1
In short: (§1)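 Transfected 2008 MRP1 cells run beside 2008 WT cells, 21000 cells per well in Krebs-HEPES buffer. Cobalt sulfate was added to quench extracellular calcein, plus XR9577 to block P-gp. After 30 min preincubation with compound, calcein AM (final 0.5 μM) was added and fluorescence followed 30 min. Slopes were normalized and fitted by a four-parameter logistic; indomethacin (0.316–178 μM) was included.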

[3] = target: T1, Multidrug resistance-associated protein 1; assay: Inhibition of MRP1 expressed in multidrug resistant human 2008 cells assessed as calcein AM accumulation by fluorescence assay in presence of p-gp and BCRP inhibitor XR9577; assay type: cell-based; in short: as §1
BCRP (ABCG2) = target: T2, BCRP (ABCG2) (Homo sapiens, UniProt Q9UNQ0); assay: Inhibition of BCRP expressed in human MCF7 MX cells at 31.6 uM by Hoechst 33342 staining relative to 10 uM XR9577; assay type: cell-based; conditions: MCF7 MX cells expressing BCRP, probe Hoechst 33342
T2 sequence (Q9UNQ0 whole entry): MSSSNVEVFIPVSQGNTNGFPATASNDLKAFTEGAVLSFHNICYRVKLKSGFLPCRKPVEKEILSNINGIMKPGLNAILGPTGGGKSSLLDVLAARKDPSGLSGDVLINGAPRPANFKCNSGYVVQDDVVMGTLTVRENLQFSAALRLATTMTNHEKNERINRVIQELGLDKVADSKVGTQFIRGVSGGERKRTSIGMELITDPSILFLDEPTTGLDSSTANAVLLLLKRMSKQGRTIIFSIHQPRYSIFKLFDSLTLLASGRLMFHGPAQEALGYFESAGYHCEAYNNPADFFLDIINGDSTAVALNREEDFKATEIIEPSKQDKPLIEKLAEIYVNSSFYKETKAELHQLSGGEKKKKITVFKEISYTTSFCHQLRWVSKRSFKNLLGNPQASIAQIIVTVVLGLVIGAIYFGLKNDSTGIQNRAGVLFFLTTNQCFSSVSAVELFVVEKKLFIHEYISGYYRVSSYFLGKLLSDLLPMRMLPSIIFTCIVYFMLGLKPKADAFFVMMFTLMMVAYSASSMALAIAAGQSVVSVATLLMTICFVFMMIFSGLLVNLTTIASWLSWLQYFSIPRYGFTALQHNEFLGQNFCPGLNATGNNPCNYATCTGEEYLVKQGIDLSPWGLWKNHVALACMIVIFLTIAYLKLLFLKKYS
In short: (§2)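 MCF-7 MX cells, with parental MCF-7 alongside, in RPMI 1640 plus 10% FCS. Cells washed in Krebs-HEPES, about 20000 per well, preincubated with compound 30 min at 37 °C, 5% CO2. Hoechst 33342 added and fluorescence (ex 355/em 460 nm) read every 120 s up to 2400 s at 37 °C. Background-subtracted slopes were fitted; XR9577 10 μM served as positive control.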

2008 [4] = assay: Cytotoxicity against human 2008 cells after 72 hrs by MTT assay; conditions: Homo sapiens, 2008, 72 h
A2780 ADR [5] = assay: Inhibition of P-gp expressed in human A2780/ADR cells assessed as calcein AM accumulation a 31.6 uM by fluorescence assay; assay type: cell-based
In short: (§3)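 P-gp-overexpressing A2780/ADR cells, with wild-type A2780 alongside. Calcein AM accumulation run as in the MRP1 assay (30 min preincubation, final 0.5 μM calcein AM, 30 min reading) but without cobalt or XR9577. XR9577 10 μM served as positive control.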

A2780 ADR [6] = assay: Inhibition of P-gp expressed in human A2780/ADR cells assessed as calcein AM accumulation a 100 uM by fluorescence assay; assay type: cell-based; in short: as §3
[7] = target: T3, Broad substrate specificity ATP-binding cassette transporter ABCG2 (Homo sapiens, UniProt Q9UNQ0); assay: Inhibition of BCRP expressed in MCF7 MX cells by Hoechst 33342 staining; assay type: cell-based; in short: as §2
T3 sequence (Q9UNQ0 whole entry): T2 sequence (Q9UNQ0 whole entry)

2008 [8] = assay: Potentiation of vinblastine-induced cytotoxic activity against MRP1-expressing human 2008 cells at 31.6 uM after 72 hrs by MTT assay; assay type: functional, cell-based
In short: (§4)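 2008 MRP1 cells given a fixed 31.6 μM modulator together with vinblastine or daunorubicin at 0.1 nM–100 μM. Cytostatic alone was tested on 2008 MRP1 and WT cells as control; indomethacin 31.6 μM served as positive control. After 72 h, viability was read by MTT.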

2008 [9] = assay: Potentiation of daunorubicin-induced cytotoxic activity against MRP1-expressing human 2008 cells at 31.6 uM after 72 hrs by MTT assay; assay type: functional, cell-based; in short: as §4
2008 [10] = assay: Cytotoxicity against human 2008 cells after 24 hrs by MTT assay; assay type: cell-based; conditions: Homo sapiens, 2008, 24 h

T1 sequence (P33527 whole entry): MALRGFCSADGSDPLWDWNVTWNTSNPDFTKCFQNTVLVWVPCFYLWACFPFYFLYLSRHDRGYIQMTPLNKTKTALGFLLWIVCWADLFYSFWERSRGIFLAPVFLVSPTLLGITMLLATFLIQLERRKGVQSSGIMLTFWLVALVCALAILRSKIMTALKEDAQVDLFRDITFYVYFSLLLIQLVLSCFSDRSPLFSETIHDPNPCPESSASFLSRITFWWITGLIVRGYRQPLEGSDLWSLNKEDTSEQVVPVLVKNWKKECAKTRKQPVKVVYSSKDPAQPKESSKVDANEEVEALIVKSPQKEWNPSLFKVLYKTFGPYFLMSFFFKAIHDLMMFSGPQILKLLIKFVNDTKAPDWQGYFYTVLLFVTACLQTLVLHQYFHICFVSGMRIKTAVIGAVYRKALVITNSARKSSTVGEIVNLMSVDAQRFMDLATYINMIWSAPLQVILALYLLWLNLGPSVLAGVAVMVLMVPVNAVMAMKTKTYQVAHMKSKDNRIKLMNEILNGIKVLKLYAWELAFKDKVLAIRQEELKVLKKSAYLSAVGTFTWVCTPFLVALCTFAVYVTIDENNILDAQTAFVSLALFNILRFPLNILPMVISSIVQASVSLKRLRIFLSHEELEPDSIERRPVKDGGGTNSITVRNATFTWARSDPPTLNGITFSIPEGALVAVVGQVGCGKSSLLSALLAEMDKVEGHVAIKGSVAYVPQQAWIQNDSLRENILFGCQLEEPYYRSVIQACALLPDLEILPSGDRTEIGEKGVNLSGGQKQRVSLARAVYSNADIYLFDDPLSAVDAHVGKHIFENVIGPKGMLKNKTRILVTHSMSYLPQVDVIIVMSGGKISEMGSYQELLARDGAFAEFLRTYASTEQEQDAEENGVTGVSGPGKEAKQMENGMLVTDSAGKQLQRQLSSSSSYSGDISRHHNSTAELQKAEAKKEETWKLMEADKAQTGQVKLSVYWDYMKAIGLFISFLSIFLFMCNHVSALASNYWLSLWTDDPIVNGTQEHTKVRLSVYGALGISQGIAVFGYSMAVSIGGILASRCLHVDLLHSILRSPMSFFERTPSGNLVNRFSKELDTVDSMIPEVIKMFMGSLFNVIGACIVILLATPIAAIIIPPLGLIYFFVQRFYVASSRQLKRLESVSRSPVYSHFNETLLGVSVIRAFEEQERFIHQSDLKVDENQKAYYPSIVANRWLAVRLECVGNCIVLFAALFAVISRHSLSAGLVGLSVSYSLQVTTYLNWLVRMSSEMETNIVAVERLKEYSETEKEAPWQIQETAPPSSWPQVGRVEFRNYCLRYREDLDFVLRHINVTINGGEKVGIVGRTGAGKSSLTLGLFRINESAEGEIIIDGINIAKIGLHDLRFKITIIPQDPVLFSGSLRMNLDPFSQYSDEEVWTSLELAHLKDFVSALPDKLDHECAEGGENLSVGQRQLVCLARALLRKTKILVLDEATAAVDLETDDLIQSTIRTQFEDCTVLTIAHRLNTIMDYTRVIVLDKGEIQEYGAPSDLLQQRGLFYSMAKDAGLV

| Structure (SMILES) | inhibition (INH) [1] | IC50 [3] | IC50 2008 [4] | further results |
| --- | --- | --- | --- | --- |
| O=C(O)c1c(NC(=S)N2CCOCC2)sc2ccccc12 | Not Active |  |  |  |
| CN1CCN(C(=S)Nc2sc3c(c2C(=O)O)CCCC3)CC1 | Not Active |  |  |  |
| COc1cc(C2Oc3cc(-c4oc5cc(O)cc(O)c5c(=O)c4O)ccc3OC2CO)ccc1O (stereo not given) [DEHYDROSILYLBIN] |  |  |  | IC50 [2]: 1.1 µM |
| CCN(CC)C(=S)Nc1sc2c(c1C(=O)O)CCCCC2 |  | 5.97 µM | > 100 µM | inhibition at 31.6 µM (BCRP (ABCG2)): 25% |
| O=C(O)c1c(NC(=O)N2CCOCC2)sc2c1CCCC2 | Not Active |  |  |  |
| O=C(O)c1c(NC(=S)N2CCOCC2)sc2c1CCCC2 | Not Active |  |  |  |
| Cc1ccc(NC(=O)N(C)CCc2ccccc2)c(C(=O)O)c1 | Not Active |  |  |  |
| CN(C(=O)Nc1ccccc1C(=O)O)C1CCCCC1 |  |  | > 100 µM | inhibition at 31.6 µM (BCRP (ABCG2)): 25% |
| CN(C(=S)Nc1sc2ccccc2c1C(=O)O)C1CCCCC1 |  | 1.23 µM | > 100 µM | inhibition at 31.6 µM (BCRP (ABCG2)): 25% |
| Cc1ccc(NC(=O)N(C)Cc2ccccc2)c(C(=O)O)c1 | Not Active |  |  |  |
| CCN(CC)C(=O)Nc1cc2ccccc2cc1C(=O)O |  |  | > 100 µM |  |
| CN(C(=S)Nc1ccccc1C(=O)O)c1ccccc1 |  | 198 µM |  |  |
| CCN(CC)C(=S)Nc1ccccc1C(=O)O |  | 21.6 µM |  |  |
| CCN(CC)C(=S)Nc1sc(-c2ccccc2)cc1C(=O)O |  | 14.3 µM | > 100 µM | inhibition (A2780 ADR [5]): 20%; inhibition (A2780 ADR [6]): 40% |
| CN(Cc1ccccc1)C(=S)Nc1ccccc1C(=O)O |  | 29.1 µM |  |  |
| CCN(CC)C(=S)Nc1sc(C)c(C)c1C(=O)O |  | 20.4 µM |  |  |
| CN(C(=S)Nc1ccccc1C(=O)O)C1CCCCC1 |  |  | > 100 µM | inhibition at 31.6 µM (BCRP (ABCG2)): < 20% |
| CN(C)C(=S)Nc1sc2c(c1C(=O)O)CCCC2 | Not Active |  |  |  |
| O=C(O)c1c(-c2ccccc2)csc1NC(=S)N1CCOCC1 | Not Active |  |  |  |
| CN(C(=S)Nc1sccc1C(=O)O)C1CCCCC1 |  | 4.51 µM | > 100 µM | IC50 [7]: 10.2 µM; Activity 2008 [8]: inactive; Activity 2008 [9]: inactive |
| CC(C)NC(=O)Nc1sc2c(c1C(=O)O)CCCC2 | Not Active |  |  |  |
| Cc1sc(NC(=S)N(C)C2CCCCC2)c(C(=O)O)c1C |  | 4.19 µM | > 100 µM | inhibition at 31.6 µM (BCRP (ABCG2)): 25% |
| Cc1ccc(NC(=O)N(C)c2ccccc2)c(C(=O)O)c1 | Not Active |  |  |  |
| CN(CCc1ccccc1)C(=S)Nc1ccccc1C(=O)O |  | 24 µM |  |  |
| CCN(CC)C(=S)Nc1ccsc1C(=O)O |  | 4.18 µM |  | inhibition at 31.6 µM (BCRP (ABCG2)): 25%; IC50 2008 [10]: > 100 µM |

| Structure (SMILES) | inhibition (INH) [1] | IC50 [3] | IC50 2008 [4] | further results |
| --- | --- | --- | --- | --- |
| O=C(O)c1cc(-c2ccccc2)sc1NC(=S)N1CCOCC1 |  | 27.5 µM |  |  |
| CCN(CC)C(=S)Nc1sc(C(N)=O)c(C)c1C(=O)O |  | > 100 µM |  |  |
| COC(=O)CN(C)C(=O)Nc1ccccc1C(=O)O | Not Active |  |  |  |
| CCN(CC)C(=S)Nc1sc2c(c1C(=O)O)CCCC2 |  | 2.71 µM | > 100 µM | inhibition at 31.6 µM (BCRP (ABCG2)): 25% |
| CCN(CC)C(=O)Nc1sc2c(c1C(=O)O)CCCC2 |  |  | > 100 µM | inhibition at 31.6 µM (BCRP (ABCG2)): 25% |
| Cc1ccc(NC(=O)N(C)C2CCCCC2)c(C(=O)O)c1 |  | 22.8 µM |  |  |
| O=C(O)c1ccccc1NC(=O)N1CCCC1 |  | 43.1 µM |  |  |
| O=C(O)c1ccccc1NC(=S)N1CCCC1 |  | 18.3 µM |  |  |
| O=C(O)c1ccccc1NC(=S)N1CCNCC1 |  | 20.7 µM |  |  |
| CCN(CC)C(=S)Nc1sc2ccccc2c1C(=O)O |  | 0.932 µM | > 100 µM | IC50 [7]: 6.16 µM; Activity 2008 [8]: inactive; Activity 2008 [9]: inactive |
| CN(CCc1ccccc1)C(=O)Nc1ccccc1C(=O)O | Not Active |  |  |  |
| O=C(O)c1ccccc1NC(=S)N1CCOCC1 | Not Active |  |  |  |
| Cc1cc(NC(=O)N2CCOCC2)c(C(=O)O)cc1C |  | 43.4 µM |  |  |
| CN(C(=O)Nc1ccccc1C(=O)O)c1ccccc1 | Not Active |  |  |  |
| CCN(CC)C(=O)Nc1sc2c(c1C(=O)O)CCC2 |  |  | > 100 µM | inhibition at 31.6 µM (BCRP (ABCG2)): 25% |
| CCN(CC)C(=S)Nc1sc2c(c1C(=O)O)C(C)CCC2 (racemic) |  | 4.06 µM | > 100 µM | IC50 [7]: 9.1 µM |
| CCN(CC)C(=S)Nc1sc2c(c1C(=O)O)CCC2 |  | 2.56 µM | > 100 µM | inhibition at 31.6 µM (BCRP (ABCG2)): 25% |
| CCN(CC)C(=O)Nc1ccccc1C(=O)O |  | 26.4 µM |  |  |
| Cc1ccc(NC(=O)N2CCOCC2)c(C(=O)O)c1 | Not Active |  |  |  |
| CCN(CC)C(=S)Nc1sccc1C(=O)O |  | 4.46 µM | > 100 µM | inhibition at 31.6 µM (BCRP (ABCG2)): 25% |
| O=C(O)c1ccccc1NC(=O)N1CCOCC1 | Not Active |  |  |  |
| Cc1sc(NC(=S)N2CCOCC2)c(C(=O)O)c1C |  | 18.3 µM |  |  |
| CCN(CC)C(=S)Nc1scc(C(C)C)c1C(=O)O |  | 14.5 µM |  |  |
| CN(Cc1ccccc1)C(=O)Nc1ccccc1C(=O)O |  | 42.6 µM |  |  |
